From ChEMBL document CHEMBL1125819, “Novel benzamides as selective and potent gastrokinetic agents. 2. Synthesis and structure-activity relationships of 4-amino-5-chloro-2-ethoxy-N-[[4-(4-fluorobenzyl)-2- morpholinyl]methyl] benzamide citrate (AS-4370) and related compounds” (J Med Chem, 1991)

Assays:
Rattus norvegicus [1] = assay: Gastric emptying of phenol red semisolid meal in rats at dose of 2.0 mg/kg, administered perorally.; format: functional; details: route oral
Mus musculus [2] = assay: Toxicity tested in mouse and expressed as number of dead mouse / number of mouse used after a dose of 1.0 g/kg perorally; + slight toxicity; format: organism-based; details: in vivo, po, 1000 mg/kg
Procedure, shortened: (§1)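 Male ddY mice (18–25 g), groups of 10, given test compound dissolved or suspended in 0.5% tragacanth solution at a single oral dose of 1.0 g/kg. Mortality observed over 7 days after dosing and scored as dead/used per group; + corresponds to 0–2/10 dead.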

Mus musculus [3] = assay: Toxicity tested in mouse and expressed as number of dead mouse / number of mouse used after a dose of 1.0 g/kg perorally; +++ potent toxicity; format: organism-based; details: in vivo, po, 1000 mg/kg; procedure, shortened: as §1
Mus musculus [4] = assay: Toxicity tested in mouse and expressed as number of dead mouse / number of mouse used after a dose of 1.0 g/kg perorally; ++ moderate toxicity; format: organism-based; details: in vivo, po, 1000 mg/kg; procedure, shortened: as §1
Mus musculus [5] = assay: Gastric emptying of phenol red semisolid meal in mouse at the dose of 1.0 mg/kg administered perorally.; format: functional; details: route oral
Procedure, shortened: (§2)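 Mice received oral test article in 0.5% tragacanth, four or five animals per dose. Emptying of a phenol red semisolid meal was expressed as percent enhancement over the mean of 0.5% tragacanth controls. Significance was tested by Duncan's multiple range test.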

Rattus norvegicus [6] = assay: Gastric emptying of resin solid meal in rats at the dose of 2.0 mg/kg administered perorally.; format: functional; details: route oral
Mus musculus [7] = assay: Gastric emptying of phenol red semisolid meal in mouse at the dose of 0.5 mg/kg administered perorally.; format: functional; details: route oral; procedure, shortened: as §2
Rattus norvegicus [8] = assay: Gastric emptying of phenol red semisolid meal in rats at the dose of 0.5 mg/kg administered perorally.; format: functional; details: route oral
Rattus norvegicus [9] = assay: Gastric emptying of phenol red semisolid meal in rats at the dose of 0.2 mg/kg administered perorally.; format: functional; details: route oral

For `COc1cc(N)c(Cl)cc1C(=O)NCC1CN(C(C)c2ccc(F)cc2)CCO1` (centres undefined), the GE (Rattus norvegicus [1]) was 13%.

With `COc1cc(N)c(Cl)cc1C(=O)NCC1CN(Cc2ccc(F)cc2)CCO1` (centres undefined) the GE (Rattus norvegicus [1]) was 38%.

In the case of `COc1cc(N)c(Cl)cc1C(=O)NCC1CN(Cc2ccccc2F)CCO1` (centres undefined), the GE (Rattus norvegicus [1]) is reported as 28%.

Compound `COc1cc(N)c(Cl)cc1C(=O)NCC1CN(Cc2c(C)cc(C)cc2C)CCO1` (centres undefined) has a GE (Rattus norvegicus [1]) of 5%.

For `CCOc1cc(N)c(Cl)cc1C(=O)NCC1C[N+](C)(Cc2ccccc2Cl)CCO1.[I-]` (centres undefined), the GE (Rattus norvegicus [1]) was 34%.

In the case of `COc1cc(N)c(Cl)cc1C(=O)NCC1CN(CCc2ccccc2)CCO1` (centres undefined), the GE (Rattus norvegicus [1]) is reported as 29%.

With `CCOc1cc(N)c(Cl)cc1C(=O)NCC1CN(Cc2cccc(F)c2)CCO1` (centres undefined) the GE (Rattus norvegicus [1]) was 54%.

With `CCOc1cc(N)c(Cl)cc1C(=O)NCC1CN(Cc2ccc(C#N)cc2)CCO1` (centres undefined) the GE (Rattus norvegicus [1]) was 46% and the Acute toxicity (Mus musculus [2]) was “slight toxicity”.

In the case of `COc1cc(N)c(Cl)cc1C(=O)NCC1CN(Cc2ccccc2C#N)CCO1` (centres undefined), the GE (Rattus norvegicus [1]) is reported as 43% and the Acute toxicity (Mus musculus [2]) is reported as “slight toxicity”.

Compound `CCOc1cc(N)c(Cl)cc1C(=O)NCC1CN(Cc2cc(F)cc(F)c2)CCO1` (centres undefined) has a GE (Rattus norvegicus [1]) of 52%.

`CCOc1cc(N)c(Cl)cc1C(=O)NCC1CN(Cc2ccccc2C#N)CCO1` (centres undefined) was tested, and the GE (Rattus norvegicus [1]) was 29%.

Work on `CCOc1cc(N)c(Cl)cc1C(=O)NCC1CN(C(C)c2ccc(Cl)cc2)CCO1` (centres undefined) yielded a GE (Rattus norvegicus [1]) of 33%.

`CCOc1cc(N)c(Cl)cc1C(=O)NCC1CN(Cc2ccc(C(=O)O)cc2)CCO1` (centres undefined) showed a GE (Rattus norvegicus [1]) of 13%.

`COc1cc(N)c(Cl)cc1C(=O)NCC1CN(Cc2ccc(N)cc2)CCO1` (centres undefined) showed a GE (Rattus norvegicus [1]) of 17%.

Compound `COc1cccc(CN2CCOC(CNC(=O)c3cc(Cl)c(N)cc3OC)C2)c1` (centres undefined) has a GE (Rattus norvegicus [1]) of 10%.

`COc1cc(N)c(Cl)cc1C(=O)NCC1CN(Cc2ccc(Cl)c(Cl)c2)CCO1` (centres undefined) was tested, and the GE (Rattus norvegicus [1]) was 16%.

For `CCOc1cc(N)c(Cl)cc1C(=O)NCC1CN(Cc2ccccc2Cl)CCO1` (centres undefined), the GE (Rattus norvegicus [1]) was 51% and the Acute toxicity (Mus musculus [2]) was “slight toxicity”.

Work on `COc1cc(N)c(Cl)cc1C(=O)NCC1CN(C(c2ccccc2)c2ccccc2)CCO1` (centres undefined) yielded a GE (Rattus norvegicus [1]) of 15%.

`CCOc1cc(NC=O)c(Cl)cc1C(=O)NCC1CN(Cc2ccc(F)cc2)CCO1` (centres undefined) showed a GE (Rattus norvegicus [1]) of 33%.

With `COc1cc(N)c(Cl)cc1C(=O)NCC1CN(Cc2c(F)c(F)c(F)c(F)c2F)CCO1` (centres undefined) the GE (Rattus norvegicus [1]) was 39% and the Acute toxicity (Mus musculus [2]) was “slight toxicity”.

With `CCOc1cc(N)c(Cl)cc1C(=O)NCC1CN(Cc2ccc(Cl)cc2[N+](=O)[O-])CCO1` (centres undefined) the GE (Rattus norvegicus [1]) was 47%.

Compound `CCOc1cc(N)c(Cl)cc1C(=O)NCC1CN(Cc2cccc(C#N)c2)CCO1` (centres undefined) has a GE (Rattus norvegicus [1]) of 33%.

For `CCOc1cc(N)c(Cl)cc1C(=O)NCC1CN(C(C)c2ccccc2)CCO1` (centres undefined), the GE (Rattus norvegicus [1]) was 44% and the Acute toxicity (Mus musculus [3]) was “potent toxicity”.

For `CCOc1cc(N)c(Cl)cc1C(=O)NCC1CN(Cc2cccc(Cl)c2)CCO1` (centres undefined), the Acute toxicity (Mus musculus [4]) was “moderate toxicity” and the GE (Rattus norvegicus [1]) was 58%.

In the case of `COc1cc(N)c(Cl)cc1C(=O)NCC1CN(Cc2cccc(C#N)c2)CCO1` (centres undefined), the GE (Rattus norvegicus [1]) is reported as 42% and the Acute toxicity (Mus musculus [3]) is reported as “potent toxicity”.

With `COc1cc(N)c(Cl)cc1C(=O)NCC1CN(C(C)c2ccccc2)CCO1` (centres undefined) the GE (Rattus norvegicus [1]) was 42% and the Acute toxicity (Mus musculus [3]) was “potent toxicity”.

Work on `CCOc1cc(N)c(Cl)cc1C(=O)NCC1CN(Cc2ccccc2)CCO1` (centres undefined) yielded a GE (Mus musculus [5]) of 23%, a GE (Rattus norvegicus [1]) of 54% and a GE (Rattus norvegicus [6]) of 58%. The GE (Mus musculus [7]) was 35%, the Acute toxicity (Mus musculus [2]) was “Partially active” and the GE (Rattus norvegicus [8]) was 34%.

`COc1cc(N)c(Cl)cc1C(=O)NCC1CN(Cc2ccccc2)CCO1` (centres undefined) was tested, and the Acute toxicity (Mus musculus [4]) was “Partially active”, the GE (Mus musculus [5]) was 59% and the GE (Rattus norvegicus [1]) was 39%. For the same compound, the GE (Rattus norvegicus [6]) was 16%, the GE (Mus musculus [7]) was 41% and the GE (Rattus norvegicus [8]) was 18%.

Work on `CCOc1cc(N)c(Cl)cc1C(=O)NCC1CN(CCCc2ccccc2)CCO1` (centres undefined) yielded a GE (Rattus norvegicus [1]) of 18%.

`COc1cc(N)c(Cl)cc1C(=O)NCC1CN(Cc2cccc(C(F)(F)F)c2)CCO1` (centres undefined) was tested, and the Acute toxicity (Mus musculus [4]) was “moderate toxicity” and the GE (Rattus norvegicus [1]) was 43%.

`COc1cc(N)c(Cl)cc1C(=O)NCC1CN(Cc2ccc(C(F)(F)F)cc2)CCO1` (centres undefined) showed a GE (Rattus norvegicus [1]) of 23%.

`CCOc1cc(N)c(Cl)cc1C(=O)NCC1CN(Cc2ccc(C(=O)OC)cc2)CCO1` (centres undefined) was tested, and the GE (Rattus norvegicus [1]) was 52%.

With `CCOc1cc(N)c(Cl)cc1C(=O)NCC1CN(Cc2c(F)c(F)c(F)c(F)c2F)CCO1` (centres undefined) the GE (Rattus norvegicus [1]) was 23%.

For `CCOc1cc(NC(C)=O)c(Cl)cc1C(=O)NCC1CN(Cc2ccc(F)cc2)CCO1` (centres undefined), the GE (Mus musculus [5]) was 82%, the GE (Rattus norvegicus [1]) was 74% and the GE (Rattus norvegicus [6]) was 0%. The GE (Mus musculus [7]) was 75%, the GE (Rattus norvegicus [9]) was 33% and the GE (Rattus norvegicus [8]) was 22%.

Compound `CCOc1cc(N)c(Cl)cc1C(=O)NCC1C[N+]([O-])(Cc2ccccc2Cl)CCO1` (centres undefined) has a GE (Rattus norvegicus [1]) of 52%.

In the case of `COc1cc(N)c(Cl)cc1C(=O)NCC1CN(Cc2ccc(C#N)cc2)CCO1` (centres undefined), the GE (Mus musculus [5]) is reported as 44%, the GE (Rattus norvegicus [1]) is reported as 49% and the GE (Rattus norvegicus [6]) is reported as 36%. For the same compound, the GE (Mus musculus [7]) was 15%, the GE (Rattus norvegicus [9]) was 0% and the Acute toxicity (Mus musculus [2]) was “slight toxicity”. The GE (Rattus norvegicus [8]) was 21%.

`COc1cc(N)c(Cl)cc1C(=O)NCC1CN(Cc2ccc([N+](=O)[O-])cc2)CCO1` (centres undefined) showed a GE (Rattus norvegicus [1]) of 22%.

`COc1cc(N)c(Cl)cc1C(=O)NCC1CN(Cc2cccc(F)c2)CCO1` (centres undefined) gave a GE (Rattus norvegicus [1]) of 30%.

In the case of `CCOc1cc(N)c(Cl)cc1C(=O)NCC1CN(Cc2ccc(F)cc2F)CCO1` (centres undefined), the GE (Mus musculus [5]) is reported as 89%, the GE (Rattus norvegicus [1]) is reported as 76% and the GE (Rattus norvegicus [6]) is reported as 76%. The GE (Mus musculus [7]) was 83%, the GE (Rattus norvegicus [9]) was 0% and the GE (Rattus norvegicus [8]) was 42%.

For `CCOc1cc(N)c(Cl)cc1C(=O)NCC1CN(Cc2ccc(F)c(F)c2)CCO1` (centres undefined), the GE (Rattus norvegicus [1]) was 46%.

Work on `COc1cc(N)c(Cl)cc1C(=O)NCC1CN(Cc2ccc(C(=O)O)cc2)CCO1` (centres undefined) yielded a GE (Rattus norvegicus [1]) of 18%.

Compound `CCOc1cc(N)c(Cl)cc1C(=O)NCC1CN(Cc2cccc(C(F)(F)F)c2)CCO1` (centres undefined) has a GE (Mus musculus [5]) of 21%, a GE (Rattus norvegicus [1]) of 58% and a GE (Rattus norvegicus [6]) of 22%. The GE (Mus musculus [7]) was 4%, the GE (Rattus norvegicus [9]) was 32% and the Acute toxicity (Mus musculus [2]) was “slight toxicity”. For the same compound, the GE (Rattus norvegicus [8]) was 37%.

With `COc1ccc(CN2CCOC(CNC(=O)c3cc(Cl)c(N)cc3OC)C2)cc1` (centres undefined) the GE (Rattus norvegicus [1]) was 10%.

`COc1cc(N)c(Cl)cc1C(=O)NCC1CN(Cc2ccc(Br)cc2)CCO1` (centres undefined) showed a GE (Rattus norvegicus [1]) of 15%.

Work on `CCOc1cc(N)c(Cl)cc1C(=O)NCC1CN(Cc2ccc(Cl)cc2)CCO1` (centres undefined) yielded a GE (Mus musculus [5]) of 21%, a GE (Rattus norvegicus [1]) of 63% and a GE (Rattus norvegicus [6]) of 65%. For the same compound, the GE (Mus musculus [7]) was 0%, the GE (Rattus norvegicus [9]) was 37% and the Acute toxicity (Mus musculus [2]) was “slight toxicity”. It also gave a GE (Rattus norvegicus [8]) of 50%.

For `CCOc1cc(N)c(Cl)cc1C(=O)NCC1CN(Cc2ccccc2F)CCO1` (centres undefined), the GE (Rattus norvegicus [1]) was 60%.

`CCOc1cc(N)c(Cl)cc1C(=O)NCC1CN(CCCCc2ccccc2)CCO1` (centres undefined) was tested, and the GE (Rattus norvegicus [1]) was 47%.

`COc1cc(N)c(Cl)cc1C(=O)NCC1CN(Cc2ccc(Cl)cc2)CCO1` (centres undefined) was tested, and the Acute toxicity (Mus musculus [4]) was “moderate toxicity” and the GE (Rattus norvegicus [1]) was 36%.

With `COc1cc(N)c(Cl)cc1C(=O)NCC1CN(Cc2ccc(C)cc2)CCO1` (centres undefined) the GE (Rattus norvegicus [1]) was 11%.

`CCOc1cc(N)c(Cl)cc1C(=O)NCC1CN(Cc2ccc(F)cc2)CCO1` (centres undefined) [MOSAPRIDE] was tested, and the Acute toxicity (Mus musculus [4]) was “Partially active”, the GE (Mus musculus [5]) was 37% and the GE (Rattus norvegicus [1]) was 61%. It also gave a GE (Rattus norvegicus [6]) of 79%, a GE (Mus musculus [7]) of 44% and a GE (Rattus norvegicus [9]) of 44%. The GE (Rattus norvegicus [8]) was 46%.
